Tests used:
[1] = biological target: T1, CYP26B1 (Homo sapiens, UniProt Q9NR63); assay: Depletion of 4-OH-RA, 18-OH-RA and 4-oxo-RA by recombinant CYP26B1; format: in vitro ADME; conditions: 200 nM initial substrate, mono-exponential decay
T1 sequence (Q9NR63 1-512): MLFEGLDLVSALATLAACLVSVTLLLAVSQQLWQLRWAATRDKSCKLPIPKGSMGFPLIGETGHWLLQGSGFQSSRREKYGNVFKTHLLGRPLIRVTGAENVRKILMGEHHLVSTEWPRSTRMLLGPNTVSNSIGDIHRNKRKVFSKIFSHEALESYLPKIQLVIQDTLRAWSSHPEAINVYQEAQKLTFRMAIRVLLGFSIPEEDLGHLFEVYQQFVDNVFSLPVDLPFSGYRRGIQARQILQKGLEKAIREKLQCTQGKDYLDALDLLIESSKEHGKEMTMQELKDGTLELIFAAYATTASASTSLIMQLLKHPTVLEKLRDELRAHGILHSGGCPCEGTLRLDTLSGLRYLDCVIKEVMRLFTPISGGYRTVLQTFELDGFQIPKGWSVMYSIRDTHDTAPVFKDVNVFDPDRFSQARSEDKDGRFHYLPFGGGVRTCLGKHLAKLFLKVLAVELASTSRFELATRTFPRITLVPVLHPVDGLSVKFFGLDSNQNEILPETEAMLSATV

[2] = biological target: T2, CYP26A1 (Homo sapiens, UniProt O43174); assay: Depletion of 4-OH-RA, 18-OH-RA and 4-oxo-RA by recombinant CYP26A1; format: in vitro ADME; conditions: for kdep (depletion rate constant): CYP26A1, 200 nM initial substrate, mono-exponential decay; for fold efficiency of CYP26A1 over CYP26B1 in depleting substrate: CYP26A1 vs CYP26B1
T2 sequence (O43174 1-497): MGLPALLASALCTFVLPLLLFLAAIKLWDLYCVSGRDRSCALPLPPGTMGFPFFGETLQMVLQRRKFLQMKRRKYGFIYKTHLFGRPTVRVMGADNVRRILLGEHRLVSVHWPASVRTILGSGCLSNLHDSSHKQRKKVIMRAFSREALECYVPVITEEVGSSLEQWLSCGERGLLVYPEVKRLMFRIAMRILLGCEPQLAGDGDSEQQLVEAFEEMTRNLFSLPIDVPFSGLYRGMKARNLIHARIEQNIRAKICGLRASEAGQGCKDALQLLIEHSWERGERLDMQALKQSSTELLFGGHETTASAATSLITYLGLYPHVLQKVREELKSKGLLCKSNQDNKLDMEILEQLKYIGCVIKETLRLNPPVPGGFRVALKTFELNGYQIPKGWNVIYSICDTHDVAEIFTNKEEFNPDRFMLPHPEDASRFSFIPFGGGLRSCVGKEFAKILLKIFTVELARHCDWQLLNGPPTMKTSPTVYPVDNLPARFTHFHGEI

[3] = biological target: T3, purified CYP26B1 (Homo sapiens, UniProt Q9NR63); assay: Ligand-induced binding spectra with purified CYP26B1
T3 sequence (Q9NR63 1-512): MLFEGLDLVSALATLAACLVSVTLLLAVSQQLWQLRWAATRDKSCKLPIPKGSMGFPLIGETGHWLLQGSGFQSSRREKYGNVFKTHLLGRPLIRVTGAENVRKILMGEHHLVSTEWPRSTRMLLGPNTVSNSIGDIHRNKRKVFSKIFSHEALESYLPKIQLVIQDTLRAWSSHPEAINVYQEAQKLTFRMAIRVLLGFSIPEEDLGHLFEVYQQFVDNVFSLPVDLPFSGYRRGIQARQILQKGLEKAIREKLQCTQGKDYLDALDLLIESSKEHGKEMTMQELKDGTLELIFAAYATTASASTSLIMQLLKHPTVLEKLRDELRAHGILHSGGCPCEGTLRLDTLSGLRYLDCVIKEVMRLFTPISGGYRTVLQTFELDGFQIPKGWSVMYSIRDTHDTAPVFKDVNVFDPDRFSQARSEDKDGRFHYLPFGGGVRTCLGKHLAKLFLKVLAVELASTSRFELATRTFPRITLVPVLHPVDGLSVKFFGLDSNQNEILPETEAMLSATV
Summary of the method: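 Human CYP26B1 expressed in Sf9 insect cells, solubilized with NP40 and cholate, and purified on a Talon cobalt affinity column. Active P450 was quantified by CO difference spectrum. Enzyme at 235 pmol/mL in 100 mM KPi (pH 7.4) with 20% glycerol; absolute spectrum recorded first. Test ligand was added to test and reference cuvettes in 12.5 nM steps until saturation and maximal absorbance change.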

[4] = tested on: CYP3As and CYP2C8; conditions: by CYP3As and CYP2C8; cited from earlier work
[5] = biological target: T2, CYP26A1; assay: Kinetics of 4-OH-RA and 18-OH-RA formation from atRA by recombinant CYP26A1
[6] = biological target: T1, CYP26B1; assay: Kinetics of 4-OH-RA and 18-OH-RA formation from atRA by recombinant CYP26B1; conditions: substrate atRA
[7] = substrate: CC1=C(/C=C/C(C)=C/C=C/C(C)=C/C(=O)O)C(C)(C)CCC1; assay: cells, lysate or membranes named; conditions: other: substrate atRA, 37.0 °C

In the case of `CC(/C=C/C1=C(CO)CCCC1(C)C)=C\C=C\C(C)=C\C(=O)O` [18-OH-RA, 18-hydroxyretinoic acid], the “kdep (depletion rate constant)” value [1] is reported as 0.0005 ± 0.00017 s⁻¹, the “kdep (depletion rate constant)” value [2] is reported as 0.002 ± 0.00017 s⁻¹ and the “fold efficiency of CYP26A1 over CYP26B1 in depleting substrate” value (“fold efficiency … in depleting substrate” for short) [2] is reported as 2–4 fold.

With `CC1=C(/C=C/C(C)=C/C=C/C(C)=C/C(=O)O)C(C)(C)CCC1O` (centres unmarked) [4-OH-RA] the “kdep (depletion rate constant)” value [1] was 0.0005 ± 0.00017 s⁻¹, the “kdep (depletion rate constant)” value [2] was 0.00167 ± 0.00017 s⁻¹ and the “fold efficiency … in depleting substrate” value [2] was 2–4 fold.

For `CC1=C(/C=C/C(C)=C/C=C/C(C)=C/C(=O)O)C(C)(C)CCC1=O` [4-oxo-RA], the “kdep (depletion rate constant)” value [1] was 0.00033 ± 0 s⁻¹, the “kdep (depletion rate constant)” value [2] was 0.00083 ± 0.00017 s⁻¹ and the “fold efficiency … in depleting substrate” value [2] was 2–4 fold.

For `CC1=C(/C=C/C(C)=C/C=C/C(C)=C/C(=O)O)C(C)(C)CCC1` [atRA, All-trans-retinoic acid], the “binding of atRA with CYP26B1 (magnitude of difference spectrum)” value ([3]; atRA concentration dependent) is given as “tight binding”, the “ligand-induced difference spectrum type” value ([3]; purified CYP26B1 235 pmol/mL, atRA 10 nM to 500 nM, low-to-high spin shift of heme iron) is given as “type I difference spectrum” and the “Vmax for atRA hydroxylation” value [4] is given as 2–5 pmol/min/pmol P450. The “intrinsic clearance of atRA metabolism” value [4] was 0.2–0.4 µL/min/pmol P450, the “fold efficiency of CYP26A1 over CYP26B1 in overall depletion of atRA” value ([5]; formation of multiple primary metabolites (4-OH-RA, 18-OH-RA and 16-OH-RA)) was “approximately 20 fold” and the “Km for CYP26A1 relative to CYP26B1” value ([5]; substrate atRA) was “two-fold higher”. For the same molecule, the “Clint, 4-OH RA formation” value ([5]; substrate atRA, CYP26A1) was 190 µL/min/pmol P450, the “Clint, 18-OH RA formation” value ([5]; substrate atRA, CYP26A1) was 102 µL/min/pmol P450 and the “Vmax, 4-OH RA formation” value ([5]; substrate atRA, CYP26A1) was 9.5 ± 2.2 pmol/min/pmol P450. The “Vmax, 18-OH RA formation” value ([5]; substrate atRA, CYP26A1) was 5.0 ± 0.5 pmol/min/pmol P450, the “lower Vmax for 18-OH-RA formation compared to 4-OH-RA formation” value ([5]; substrate atRA, CYP26A1) was 45% and the “18-OH-RA formation by CYP26B1” value [6] was “could be detected but the formation was insufficient to determine kinetic constants”. For the same molecule, the “Vmax of CYP26B1 mediated 4-OH-RA formation relative to CYP26A1” value [6] was 10%, the “fold higher intrinsic clearance by CYP26B1 than by CYP3A4 and CYP2C8” value [6] was “approximately 100 fold” and the “Clint, 4-OH RA formation” value ([6]; CYP26B1) was 43 µL/min/pmol P450. For the same molecule, the “Vmax, 4-OH RA formation” value ([6]; CYP26B1) was 0.81 ± 0.2 pmol/min/pmol P450.

B1: CYP26B1 (Homo sapiens) (protein)
chain: MLFEGLDLVSALATLAACLVSVTLLLAVSQQLWQLRWAATRDKSCKLPIPKGSMGFPLIGETGHWLLQGSGFQSSRREKYGNVFKTHLLGRPLIRVTGAENVRKILMGEHHLVSTEWPRSTRMLLGPNTVSNSIGDIHRNKRKVFSKIFSHEALESYLPKIQLVIQDTLRAWSSHPEAINVYQEAQKLTFRMAIRVLLGFSIPEEDLGHLFEVYQQFVDNVFSLPVDLPFSGYRRGIQARQILQKGLEKAIREKLQCTQGKDYLDALDLLIESSKEHGKEMTMQELKDGTLELIFAAYATTASASTSLIMQLLKHPTVLEKLRDELRAHGILHSGGCPCEGTLRLDTLSGLRYLDCVIKEVMRLFTPISGGYRTVLQTFELDGFQIPKGWSVMYSIRDTHDTAPVFKDVNVFDPDRFSQARSEDKDGRFHYLPFGGGVRTCLGKHLAKLFLKVLAVELASTSRFELATRTFPRITLVPVLHPVDGLSVKFFGLDSNQNEILPETEAMLSATV
For B1, the kcat ([7]; CYP26B1) was 0.8 pmol/min/pmol P450 and the kcat ([7]; CYP26B1, abstract) was 0.8 pmol/min/pmol.

B2: CYP26A1 (Homo sapiens) (protein)
chain: MGLPALLASALCTFVLPLLLFLAAIKLWDLYCVSGRDRSCALPLPPGTMGFPFFGETLQMVLQRRKFLQMKRRKYGFIYKTHLFGRPTVRVMGADNVRRILLGEHRLVSVHWPASVRTILGSGCLSNLHDSSHKQRKKVIMRAFSREALECYVPVITEEVGSSLEQWLSCGERGLLVYPEVKRLMFRIAMRILLGCEPQLAGDGDSEQQLVEAFEEMTRNLFSLPIDVPFSGLYRGMKARNLIHARIEQNIRAKICGLRASEAGQGCKDALQLLIEHSWERGERLDMQALKQSSTELLFGGHETTASAATSLITYLGLYPHVLQKVREELKSKGLLCKSNQDNKLDMEILEQLKYIGCVIKETLRLNPPVPGGFRVALKTFELNGYQIPKGWNVIYSICDTHDVAEIFTNKEEFNPDRFMLPHPEDASRFSFIPFGGGLRSCVGKEFAKILLKIFTVELARHCDWQLLNGPPTMKTSPTVYPVDNLPARFTHFHGEI
In the case of B2, the kcat ([7]; CYP26A1) is reported as 10 pmol/min/pmol P450 and the kcat ([7]; CYP26A1, abstract) is reported as 10 pmol/min/pmol.

— publication PMC3229621 (Biochemical pharmacology, 2011)
